In ChEMBL document CHEMBL4196021, “Targeting G-quadruplex DNA structures in the telomere and oncogene promoter regions by benzimidazole‒carbazole ligands” (Eur J Med Chem, 2018):
Activity calls are given as the source filed them. No cut-off for these calls is given here.

How the values were obtained:
[1] = test system: Quadruplex DNA; assay: Binding affinity to human telomeric G-quadruplex DNA at 0.6 uM after 5 mins in presence of KCl by fluorescence spectroscopic method; format: nucleic-acid assay
In short: (§1)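 Fluorescence titration at 25 °C with 0.6 µM ligand in 10 mM Tris-HCl pH 7.4, 100 mM KCl, 0.1 mM EDTA. Preformed G4 DNA was added stepwise, with 5 min incubation before each spectrum. Excitation 330 nm; emission 350–550 nm, slit 5 nm.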

[2] = test system: Quadruplex DNA; assay: Binding affinity to human c-Kit2 G-quadruplex DNA at 0.6 uM after 5 mins in presence of KCl by fluorescence spectroscopic method; format: nucleic-acid assay; in short: as §1
[3] = test system: Quadruplex DNA; assay: Binding affinity to human VEGF G-quadruplex DNA at 0.6 uM after 5 mins in presence of KCl by fluorescence spectroscopic method; format: nucleic-acid assay; in short: as §1
[4] = test system: Quadruplex DNA; assay: Induction of conformational changes in human telomeric G-quadruplex DNA assessed as inversion from potassium ion stabilized hybrid type mixed parallel/antiparallel G-quadruplex to stable telomere parallel-stranded G-quadruplex after 5 mins in presence of KCl by CD spectroscopic method; format: nucleic-acid assay
In short: (§2)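 CD spectra of 5 µM G4 DNA in 10 mM Tris-HCl pH 7.4, 100 mM KCl, 0.1 mM EDTA, with or without ligand. Mixtures were heated 95 °C for 5 min and slowly cooled to room temperature. Recorded 200–400 nm at 25 °C, 100 nm/min, 2 s response, 1 cm cell; average of three scans.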

[5] = test system: Quadruplex DNA; assay: Induction of conformational changes in human Bcl2 G-quadruplex DNA assessed as inversion from potassium ion stabilized hybrid type mixed parallel/antiparallel G-quadruplex to stable telomere parallel-stranded G-quadruplex after 5 mins in presence of KCl by CD spectroscopic method; format: nucleic-acid assay; in short: as §2
[6] = test system: Quadruplex DNA; assay: Binding affinity to human c-Myc G-quadruplex DNA assessed as stabilization of parallel stranded topology after 5 mins in presence of KCl by CD spectroscopic method; format: nucleic-acid assay; in short: as §2
[7] = test system: Quadruplex DNA; assay: Binding affinity to human c-Kit2 G-quadruplex DNA assessed as stabilization of parallel stranded topology after 5 mins in presence of KCl by CD spectroscopic method; format: nucleic-acid assay; in short: as §2
[8] = test system: Quadruplex DNA; assay: Binding affinity to human VEGF G-quadruplex DNA assessed as stabilization of parallel stranded topology after 5 mins in presence of KCl by CD spectroscopic method; format: nucleic-acid assay; in short: as §2
[9] = target: Quadruplex DNA; assay: Displacement of thiazole orange from human telomeric G-quadruplex DNA after 5 mins in presence of KCl by fluorescence assay; format: nucleic-acid assay
In short: (§3)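 Thiazole orange displacement from a G4 DNA–TO complex (1 µM TO + 0.5 µM G4 DNA) in 10 mM Tris-HCl pH 7.4, 100 mM KCl, 0.1 mM EDTA. Ligand was added in increasing steps, with 5 min incubation each. Fluorescence read at ex 501/em 531 nm; % displacement = 100 − (Ft/F0 × 100). DC50 is the ligand concentration giving 50% displacement, read from plots; average of two independent experiments.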

[10] = target: Quadruplex DNA; assay: Displacement of thiazole orange from human c-Myc G-quadruplex DNA after 5 mins in presence of KCl by fluorescence assay; format: nucleic-acid assay; in short: as §3
[11] = target: Quadruplex DNA; assay: Displacement of thiazole orange from human Bcl2 G-quadruplex DNA after 5 mins in presence of KCl by fluorescence assay; format: nucleic-acid assay; in short: as §3
[12] = target: Quadruplex DNA; assay: Displacement of thiazole orange from human c-Kit1 G-quadruplex DNA after 5 mins in presence of KCl by fluorescence assay; format: nucleic-acid assay; in short: as §3
[13] = target: Quadruplex DNA; assay: Displacement of thiazole orange from human c-Kit2 G-quadruplex DNA after 5 mins in presence of KCl by fluorescence assay; format: nucleic-acid assay; in short: as §3
[14] = target: Quadruplex DNA; assay: Displacement of thiazole orange from human VEGF G-quadruplex DNA after 5 mins in presence of KCl by fluorescence assay; format: nucleic-acid assay; in short: as §3
[15] = test system: Calf thymus DNA; assay: Displacement of thiazole orange from calf thymus duplex DNA after 5 mins in presence of KCl by fluorescence assay; format: nucleic-acid assay, Bos taurus
[16] = test system: Quadruplex DNA; assay: Binding affinity to human c-Myc G-quadruplex DNA assessed as change in melting temperature in presence of KCl by CD spectroscopic method; format: nucleic-acid assay
In short: (§4)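 CD melting of 5 µM G4 DNA in 10 mM Tris-HCl pH 7.4, 25 mM KCl, 0.1 mM EDTA. Ligand was present during folding (heating, slow cooling). Spectra 200–400 nm over 20–96 °C in 2 °C steps, buffer blank subtracted. Tm was taken from normalized ellipticity at the positive maximum (262 nm for promoter G4s). ΔTm = ligand-bound minus DNA alone; average of two independent experiments.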

[17] = test system: Quadruplex DNA; assay: Binding affinity to human c-Kit1 G-quadruplex DNA assessed as change in melting temperature in presence of KCl by CD spectroscopic method; format: nucleic-acid assay; in short: as §4
[18] = test system: Quadruplex DNA; assay: Binding affinity to human c-Kit2 G-quadruplex DNA assessed as change in melting temperature in presence of KCl by CD spectroscopic method; format: nucleic-acid assay; in short: as §4
[19] = test system: Quadruplex DNA; assay: Binding affinity to human 77-mer c-Myc G-quadruplex DNA assessed as inhibition of Taq DNA polymerase-mediated DNA synthesis by measuring generation of premature chain termination products using 32P-labeled primer after 30 mins by polymerase stop assay; format: nucleic-acid assay
In short: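 Template of 10 nM single-stranded 77-mer c-MYC with the G-quadruplex-forming sequence, annealed to 32P-labeled plus cold primer (15 nM) in Tris-HCl pH 7.4 with 5 mM KCl. Annealing was 95 °C for 5 min then slow cooling, with ligand added before annealing. Extension with Taq polymerase (5 mM MgCl2, 0.5 mM DTT, 0.2 mM dNTPs) ran 30 min at 48 or 40 °C. Products were resolved on 15% urea denaturing PAGE and read by phosphorimaging.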

[20] = test system: Quadruplex DNA; assay: Stabilization of c-Myc G-quadruplex DNA in human HeLa cells assessed as decrease in c-Myc mRNA level at 5 uM after 24 hrs by RT-PCR method relative to control; format: cell-based; design: scale not given: the % may be the effect or the level left
In short: (§5)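 HeLa cells exposed to increasing ligand concentrations (5 and 10 µM named) for 24 h, with DMSO-treated cells as control. Total RNA was extracted with TRI reagent and DNase I-treated. c-MYC and VEGF transcripts were quantified by qRT-PCR, normalized to GAPDH, and expressed as relative fold change.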

[21] = test system: Quadruplex DNA; assay: Stabilization of c-Myc G-quadruplex DNA in human HeLa cells assessed as decrease in c-Myc mRNA level at 10 uM after 24 hrs by RT-PCR method relative to control; format: cell-based; design: scale not given: the % may be the effect or the level left; in short: as §5
[22] = test system: Quadruplex DNA; assay: Stabilization of VEGF G-quadruplex DNA in human HeLa cells assessed as decrease in VEGF mRNA level at 5 uM after 24 hrs by RT-PCR method relative to control; format: cell-based; design: scale not given: the % may be the effect or the level left; in short: as §5
[23] = test system: Quadruplex DNA; assay: Stabilization of VEGF G-quadruplex DNA in human HeLa cells assessed as decrease in VEGF mRNA level at 10 uM after 24 hrs by RT-PCR method relative to control; format: cell-based; design: scale not given: the % may be the effect or the level left; in short: as §5
[24] = test system: HeLa; assay: Effect on GADPH mRNA level in human HeLa cells assessed as decrease in VEGF mRNA level at 2.5 to 10 uM after 24 hrs by RT-PCR method; format: cell-based
[25] = test system: HeLa; assay: Cytotoxicity against human HeLa cells assessed as reduction in cell viability after 72 hrs by MTT assay; format: functional, cell-based
In short: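 HeLa and MCF7 cells in log phase were seeded for 24 h, then exposed to a range of ligand concentrations for 72 h. MTT (5 mg/ml stock) was added for 4 h, formazan dissolved in DMSO, and absorbance read at 570 nm. Three independent experiments in triplicate, mean ± SD.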

Activity [1]: Active | Activity [2]: Active | Activity [3]: Active | Activity [4]: Active | Activity [5]: Active | Activity [6]: Active | Activity [7]: Active | Activity [8]: Active | DC50 [9]: 1130 nM | DC50 [10]: 830 nM | DC50 [11]: 1390 nM | DC50 [12]: 860 nM | DC50 [13]: 650 nM | DC50 [14]: 780 nM | DC50 [15]: 6940 nM | ΔTm [16]: 7.35 °C | ΔTm [17]: 24.7 °C | ΔTm [18]: 23.3 °C | Activity [19]: Dose-dependent effect
SMILES: CN(C)CCCCn1c2ccc(-c3nc4ccc(N5CCN(CCO)CC5)cc4[nH]3)cc2c2cc(-c3nc4ccc(N5CCN(CCO)CC5)cc4[nH]3)ccc21
Activity [20]: 49% | Activity [21]: 71% | Activity [22]: 44% | Activity [23]: 68% | Activity [24]: Non-Toxic | Activity [25]: Dose-dependent effect | IC50 [25]: 8290 nM
